Measured values reported in ChEMBL document CHEMBL4118021, “Studies of TAK1-centered polypharmacology with novel covalent TAK1 inhibitors” (Bioorg Med Chem, 2017).
Blank lines part the entries; values can stand above or below the molecule they belong to. Activity calls are given as the source filed them. No cut-off for these calls is given here.

How the values were obtained:
[1] = biological target: Glycogen synthase kinase-3 beta (Homo sapiens) (UniProt P49841); assay: Binding affinity to GSK3B in human NCI-H358 cells at 1 uM by mass spectrometry based pull down assay; type: cell-based
[2] = biological target: Mitogen-activated protein kinase kinase kinase 20 (Homo sapiens) (UniProt Q9NYL2); assay: Binding affinity to ZAK in human NCI-H23 cells at 1 uM by mass spectrometry based pull down assay; type: cell-based
Chain of Mitogen-activated protein kinase kinase kinase 20 (Homo sapiens) (Q9NYL2 2-800 limits assumed): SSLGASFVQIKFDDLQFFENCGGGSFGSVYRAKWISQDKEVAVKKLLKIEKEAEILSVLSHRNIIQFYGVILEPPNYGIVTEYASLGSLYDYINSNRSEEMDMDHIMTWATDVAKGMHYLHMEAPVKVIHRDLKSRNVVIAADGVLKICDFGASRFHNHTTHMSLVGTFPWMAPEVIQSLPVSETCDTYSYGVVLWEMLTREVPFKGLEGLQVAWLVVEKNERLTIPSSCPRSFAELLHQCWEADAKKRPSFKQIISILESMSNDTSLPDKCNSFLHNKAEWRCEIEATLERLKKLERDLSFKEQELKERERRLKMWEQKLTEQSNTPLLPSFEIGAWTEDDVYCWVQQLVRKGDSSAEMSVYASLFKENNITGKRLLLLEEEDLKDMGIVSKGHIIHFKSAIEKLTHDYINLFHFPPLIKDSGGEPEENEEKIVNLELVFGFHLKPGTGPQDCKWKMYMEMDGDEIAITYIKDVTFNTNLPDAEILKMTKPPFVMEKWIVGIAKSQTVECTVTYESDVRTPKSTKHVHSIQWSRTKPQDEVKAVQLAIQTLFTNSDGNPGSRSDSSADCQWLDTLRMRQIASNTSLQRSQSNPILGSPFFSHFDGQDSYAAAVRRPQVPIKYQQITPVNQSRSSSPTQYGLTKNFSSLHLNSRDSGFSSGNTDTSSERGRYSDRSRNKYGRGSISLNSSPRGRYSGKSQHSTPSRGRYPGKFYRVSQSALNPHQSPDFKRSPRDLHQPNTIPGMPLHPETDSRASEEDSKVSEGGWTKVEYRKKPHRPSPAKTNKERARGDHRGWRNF

[3] = biological target: WD repeat and HMG-box DNA-binding protein 1 (Homo sapiens) (UniProt O75717); assay: Binding affinity to WDHD1 in human NCI-H23 cells at 1 uM by mass spectrometry based pull down assay; type: cell-based
[4] = biological target: Signal recognition particle receptor subunit beta (Homo sapiens) (UniProt Q9Y5M8); assay: Binding affinity to SRPRB in human NCI-H358 cells at 1 uM by mass spectrometry based pull down assay; type: cell-based
Chain of Signal recognition particle receptor subunit beta (Homo sapiens) (Q9Y5M8 whole entry): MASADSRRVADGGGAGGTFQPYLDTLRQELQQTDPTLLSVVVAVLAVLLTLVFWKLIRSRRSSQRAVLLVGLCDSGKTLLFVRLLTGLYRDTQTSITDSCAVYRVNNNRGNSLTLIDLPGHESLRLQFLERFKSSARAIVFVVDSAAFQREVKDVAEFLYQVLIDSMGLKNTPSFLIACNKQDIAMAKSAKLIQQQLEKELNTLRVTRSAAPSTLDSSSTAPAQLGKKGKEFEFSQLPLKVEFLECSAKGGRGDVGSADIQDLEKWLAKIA

[5] = biological target: Y-box-binding protein 3 (Homo sapiens) (UniProt P16989); assay: Binding affinity to YBX3 in human NCI-H23 cells at 1 uM by mass spectrometry based pull down assay; type: cell-based
[6] = biological target: Serine/threonine-protein phosphatase 2A catalytic subunit beta isoform (Homo sapiens) (UniProt P62714); assay: Binding affinity to PPP2CB in human NCI-H358 cells at 1 uM by mass spectrometry based pull down assay; type: cell-based
Chain of Serine/threonine-protein phosphatase 2A catalytic subunit beta isoform (Homo sapiens) (P62714 whole entry, canonical isoform): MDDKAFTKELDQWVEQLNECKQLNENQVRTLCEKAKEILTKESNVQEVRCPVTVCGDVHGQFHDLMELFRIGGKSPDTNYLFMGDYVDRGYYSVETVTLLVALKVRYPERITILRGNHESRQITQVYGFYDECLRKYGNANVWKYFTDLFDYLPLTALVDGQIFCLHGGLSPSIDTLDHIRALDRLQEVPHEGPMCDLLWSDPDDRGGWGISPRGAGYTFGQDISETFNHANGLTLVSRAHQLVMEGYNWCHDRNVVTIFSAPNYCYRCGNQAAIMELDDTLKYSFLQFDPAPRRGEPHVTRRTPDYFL

[7] = biological target: Multifunctional protein CAD (Homo sapiens) (UniProt P27708); assay: Binding affinity to CAD in human NCI-H358 cells at 1 uM by mass spectrometry based pull down assay; type: cell-based
[8] = biological target: T1, Aurora kinase A (Homo sapiens) (UniProt O14965); assay: Binding affinity to AURKA in human NCI-H358 cells at 1 uM by mass spectrometry based pull down assay; type: cell-based
T1 sequence (whole entry): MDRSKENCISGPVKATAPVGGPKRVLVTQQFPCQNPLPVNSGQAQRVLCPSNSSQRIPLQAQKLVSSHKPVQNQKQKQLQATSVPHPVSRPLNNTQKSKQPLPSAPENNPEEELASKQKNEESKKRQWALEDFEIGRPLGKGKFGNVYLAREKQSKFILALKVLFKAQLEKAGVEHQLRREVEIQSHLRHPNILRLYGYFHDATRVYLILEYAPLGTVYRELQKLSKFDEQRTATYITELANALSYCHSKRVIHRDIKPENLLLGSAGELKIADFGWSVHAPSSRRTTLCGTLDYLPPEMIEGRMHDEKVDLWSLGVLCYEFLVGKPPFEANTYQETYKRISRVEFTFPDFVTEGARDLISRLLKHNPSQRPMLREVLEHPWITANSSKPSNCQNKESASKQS

[9] = biological target: Mitotic interactor and substrate of PLK1 (Homo sapiens) (UniProt Q8IVT2); assay: Binding affinity to MISP in human NCI-H358 cells at 1 uM by mass spectrometry based pull down assay; type: cell-based
[10] = biological target: Pyrroline-5-carboxylate reductase 2 (Homo sapiens) (UniProt Q96C36); assay: Binding affinity to PYCR2 in human NCI-H23 cells at 1 uM by mass spectrometry based pull down assay; type: cell-based
[11] = biological target: Actin-related protein 2/3 complex subunit 2 (Homo sapiens) (UniProt O15144); assay: Binding affinity to ARPC2 in human NCI-H358 cells at 1 uM by mass spectrometry based pull down assay; type: cell-based
[12] = biological target: Inosine-5'-monophosphate dehydrogenase 2 (Homo sapiens) (UniProt P12268); assay: Binding affinity to IMPDH2 in human NCI-H23 cells at 1 uM by mass spectrometry based pull down assay; type: cell-based
[13] = biological target: 80S Ribosome (Homo sapiens) (UniProt P08865+P42677+P62753+P15880+P23396+P61247+P62701+P22090+P46782+P62081+P62241+P46781+P46783+P62280+P25398+P62277+P62263+P62841+P62244+P62249+P08708+P62269+P39019+P60866+P63220+P62266+P62847+P62851+P62854+P62979+P62857+P62273+P62861+P39023+P36578+P46777+Q02878+P18124+P62424+P62917+P32969+P27635+P62906+P62913+P30050+P26373+P40429+P50914+P61313+P18621+Q07020+Q02543+P84098+P46778+P35268+P62829+P62750+P83731+P61254+P61353+P46776+P46779+P47914+P62888+P62899+P62910+P49207+P42766+P18077+Q9Y3U8+P83881+P61927+P61513+P63173+P62891+P62945+P05388+P05386); assay: Binding affinity to RPS11 in human NCI-H23 cells at 1 uM by mass spectrometry based pull down assay; type: cell-based
[14] = biological target: Serine/threonine-protein kinase Chk2 (Homo sapiens) (UniProt O96017); assay: Binding affinity to CHEK2 in human NCI-H23 cells at 1 uM by mass spectrometry based pull down assay; type: cell-based
Chain of Serine/threonine-protein kinase Chk2 (Homo sapiens) (O96017 whole entry): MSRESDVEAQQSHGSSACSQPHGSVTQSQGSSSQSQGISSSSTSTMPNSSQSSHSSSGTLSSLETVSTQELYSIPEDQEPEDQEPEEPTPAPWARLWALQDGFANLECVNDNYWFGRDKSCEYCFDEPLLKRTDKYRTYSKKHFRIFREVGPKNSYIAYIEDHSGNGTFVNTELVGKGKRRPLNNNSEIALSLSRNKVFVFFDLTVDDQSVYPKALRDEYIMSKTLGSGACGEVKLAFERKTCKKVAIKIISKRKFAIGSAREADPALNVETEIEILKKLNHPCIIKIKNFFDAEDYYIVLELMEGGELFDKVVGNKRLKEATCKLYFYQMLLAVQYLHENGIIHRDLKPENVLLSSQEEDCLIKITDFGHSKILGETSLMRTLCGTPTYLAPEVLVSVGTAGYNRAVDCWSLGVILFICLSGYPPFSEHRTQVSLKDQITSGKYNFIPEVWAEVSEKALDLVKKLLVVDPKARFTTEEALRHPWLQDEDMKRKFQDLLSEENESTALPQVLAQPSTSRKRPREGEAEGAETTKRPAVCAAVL

[15] = biological target: AP2-associated protein kinase 1 (Homo sapiens) (UniProt Q2M2I8); assay: Binding affinity to AAK1 in human NCI-H23 cells at 1 uM by mass spectrometry based pull down assay; type: cell-based
Chain of AP2-associated protein kinase 1 (Homo sapiens) (Q2M2I8 whole entry, looked up): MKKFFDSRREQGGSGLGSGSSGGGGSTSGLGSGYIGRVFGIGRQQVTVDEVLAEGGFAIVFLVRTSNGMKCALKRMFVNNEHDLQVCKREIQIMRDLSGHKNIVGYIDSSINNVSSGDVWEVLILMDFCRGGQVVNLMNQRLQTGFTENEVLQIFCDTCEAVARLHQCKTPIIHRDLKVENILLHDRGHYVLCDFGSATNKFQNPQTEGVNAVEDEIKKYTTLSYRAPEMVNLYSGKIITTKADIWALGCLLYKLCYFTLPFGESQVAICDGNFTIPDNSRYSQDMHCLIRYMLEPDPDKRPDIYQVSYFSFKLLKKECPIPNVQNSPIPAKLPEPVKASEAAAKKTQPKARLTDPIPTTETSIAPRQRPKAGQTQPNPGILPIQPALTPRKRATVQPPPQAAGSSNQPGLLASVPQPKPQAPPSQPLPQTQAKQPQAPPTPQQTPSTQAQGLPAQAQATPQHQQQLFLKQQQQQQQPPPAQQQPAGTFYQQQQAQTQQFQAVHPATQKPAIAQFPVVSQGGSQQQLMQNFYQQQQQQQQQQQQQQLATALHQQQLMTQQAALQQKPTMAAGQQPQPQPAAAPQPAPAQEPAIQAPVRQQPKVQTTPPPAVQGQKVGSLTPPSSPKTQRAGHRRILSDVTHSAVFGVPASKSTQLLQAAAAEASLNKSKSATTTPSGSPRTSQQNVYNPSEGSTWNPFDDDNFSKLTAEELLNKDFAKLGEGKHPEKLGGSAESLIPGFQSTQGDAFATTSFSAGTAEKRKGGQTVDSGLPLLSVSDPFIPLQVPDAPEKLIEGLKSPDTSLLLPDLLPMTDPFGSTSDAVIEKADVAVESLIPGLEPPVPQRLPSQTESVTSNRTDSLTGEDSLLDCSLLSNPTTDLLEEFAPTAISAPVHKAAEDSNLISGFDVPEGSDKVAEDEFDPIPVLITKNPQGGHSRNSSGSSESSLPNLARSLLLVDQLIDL
Method in brief: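 NCI-H23 or NCI-H358 cells were grown and lysed. Lysates were incubated overnight at 4 °C with 1 μM biotinylated covalent probe or DMSO, then pulled down on streptavidin beads. Proteins were run on polyacrylamide gels and stained with Coomassie. Bands were excised, digested and identified by mass spectrometry.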

[16] = biological target: Mitogen-activated protein kinase 13 (Homo sapiens) (UniProt O15264); assay: Inhibition of p38d in human SKCO1 cells at 1 uM after 4 hrs using biotin labeled DLKPGNLAVNEDCELK probe by mass-spectrometric analysis relative to control; type: cell-based
Chain of Mitogen-activated protein kinase 13 (Homo sapiens) (O15264 whole entry): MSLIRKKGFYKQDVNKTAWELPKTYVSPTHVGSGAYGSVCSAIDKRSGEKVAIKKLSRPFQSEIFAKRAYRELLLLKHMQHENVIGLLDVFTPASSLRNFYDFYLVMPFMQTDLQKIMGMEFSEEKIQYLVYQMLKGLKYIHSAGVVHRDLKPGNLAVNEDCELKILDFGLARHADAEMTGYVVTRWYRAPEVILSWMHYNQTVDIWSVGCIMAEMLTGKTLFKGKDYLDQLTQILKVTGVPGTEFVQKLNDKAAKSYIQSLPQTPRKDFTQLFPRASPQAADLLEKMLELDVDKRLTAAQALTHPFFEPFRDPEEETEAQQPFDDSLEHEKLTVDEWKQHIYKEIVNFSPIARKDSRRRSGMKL

[17] = biological target: Tyrosine-protein kinase Fyn (Homo sapiens) (UniProt P06241); assay: Inhibition of FYN in human SKCO1 cells at 1 uM after 4 hrs using biotin labeled VAIKTLKPGTMSPESFLEEAQIMK probe by mass-spectrometric analysis relative to control; type: cell-based
[18] = biological target: Mitogen-activated protein kinase 12 (Homo sapiens) (UniProt P53778); assay: Inhibition of p38g in human SKCO1 cells at 1 uM after 4 hrs using biotin labeled DLKPGNLAVNEDCELK probe by mass-spectrometric analysis relative to control; type: cell-based
Chain of Mitogen-activated protein kinase 12 (Homo sapiens) (P53778 whole entry, the tested form may be a part): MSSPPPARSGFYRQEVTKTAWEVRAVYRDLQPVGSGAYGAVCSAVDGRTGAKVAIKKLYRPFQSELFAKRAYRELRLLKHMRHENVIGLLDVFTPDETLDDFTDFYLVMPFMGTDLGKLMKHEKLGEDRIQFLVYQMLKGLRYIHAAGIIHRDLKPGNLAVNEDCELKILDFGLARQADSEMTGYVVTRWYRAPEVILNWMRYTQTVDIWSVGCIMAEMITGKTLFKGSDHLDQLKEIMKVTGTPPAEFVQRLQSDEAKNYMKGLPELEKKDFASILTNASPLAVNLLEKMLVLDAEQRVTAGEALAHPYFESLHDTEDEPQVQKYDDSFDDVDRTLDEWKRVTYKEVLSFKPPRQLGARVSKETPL

[19] = biological target: Vascular endothelial growth factor receptor 2 (Homo sapiens) (UniProt P35968); assay: Inhibition of human VEGFR2 (787 to 1253 residues) expressed in mammalian expression system assessed as enzyme activity at 1 uM by KINOMEScan assay relative to control; design: scale not given: the % may be the effect or the level left
Chain of Vascular endothelial growth factor receptor 2 (Homo sapiens) (P35968 whole entry, the tested form may be a part): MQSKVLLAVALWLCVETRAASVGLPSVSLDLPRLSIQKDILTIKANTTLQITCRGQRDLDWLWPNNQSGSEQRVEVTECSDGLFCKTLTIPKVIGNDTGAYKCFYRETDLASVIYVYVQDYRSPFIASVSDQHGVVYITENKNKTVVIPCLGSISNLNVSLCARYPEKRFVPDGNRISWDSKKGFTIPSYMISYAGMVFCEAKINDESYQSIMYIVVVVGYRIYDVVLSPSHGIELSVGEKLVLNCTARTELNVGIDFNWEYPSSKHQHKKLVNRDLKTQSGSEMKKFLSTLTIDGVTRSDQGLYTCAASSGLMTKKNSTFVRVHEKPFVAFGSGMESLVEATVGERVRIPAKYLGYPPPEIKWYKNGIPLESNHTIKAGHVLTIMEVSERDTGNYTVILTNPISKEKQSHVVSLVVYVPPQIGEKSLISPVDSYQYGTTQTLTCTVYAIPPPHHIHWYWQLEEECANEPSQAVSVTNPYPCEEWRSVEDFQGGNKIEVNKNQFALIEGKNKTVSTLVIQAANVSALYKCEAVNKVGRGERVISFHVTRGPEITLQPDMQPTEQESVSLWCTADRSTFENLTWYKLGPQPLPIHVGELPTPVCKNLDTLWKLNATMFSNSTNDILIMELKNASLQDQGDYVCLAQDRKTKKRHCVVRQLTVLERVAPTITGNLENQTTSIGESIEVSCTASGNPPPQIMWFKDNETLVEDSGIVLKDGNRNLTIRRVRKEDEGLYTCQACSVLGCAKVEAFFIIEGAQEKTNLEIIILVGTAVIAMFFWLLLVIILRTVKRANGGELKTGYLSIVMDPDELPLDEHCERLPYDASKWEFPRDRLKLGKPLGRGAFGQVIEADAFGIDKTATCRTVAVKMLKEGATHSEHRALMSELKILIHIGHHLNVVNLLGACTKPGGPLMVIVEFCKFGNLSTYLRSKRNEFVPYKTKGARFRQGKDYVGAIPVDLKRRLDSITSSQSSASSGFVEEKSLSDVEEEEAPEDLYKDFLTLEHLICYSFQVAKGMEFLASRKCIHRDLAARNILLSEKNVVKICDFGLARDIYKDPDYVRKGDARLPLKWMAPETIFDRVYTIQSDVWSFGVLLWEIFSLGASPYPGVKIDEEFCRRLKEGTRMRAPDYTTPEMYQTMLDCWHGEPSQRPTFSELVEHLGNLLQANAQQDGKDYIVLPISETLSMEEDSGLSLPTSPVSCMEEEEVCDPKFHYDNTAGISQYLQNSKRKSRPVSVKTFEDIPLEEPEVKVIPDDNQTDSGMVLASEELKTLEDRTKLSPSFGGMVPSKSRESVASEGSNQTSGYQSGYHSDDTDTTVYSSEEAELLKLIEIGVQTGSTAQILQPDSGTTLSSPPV
Method in brief: (§1)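 In vitro ATP-site competition binding assay across a panel of 456 kinases, with compound tested at 1 and 10 μM.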

[20] = biological target: Receptor-type tyrosine-protein kinase FLT3 (Homo sapiens) (UniProt P36888); assay: Inhibition of human FLT3 (592 to 969 residues) expressed in bacterial expression system assessed as enzyme activity at 10 uM by KINOMEScan assay relative to control; design: scale not given: the % may be the effect or the level left; method in brief: as §1
[21] = biological target: Receptor-type tyrosine-protein kinase FLT3 (Homo sapiens, UniProt P36888); assay: Inhibition of FLT3 (unknown origin)

Activity [1]: Active
Activity [2]: Active
Activity [3]: Active
Activity [4]: Active
Activity [5]: Active
Activity [6]: Active
Activity [7]: Active
Activity [8]: Active
Activity [9]: Active
Activity [10]: Active
Activity [11]: Active
Activity [12]: Active
Activity [13]: Active
Activity [14]: Active
Activity [15]: Active
SMILES: C=CC(=O)Nc1ccccc1Nc1nc(Nc2ccc(N3CCN(CCOCCOCCOCCNC(=O)CCCC[C@@H]4SC[C@@H]5NC(=O)N[C@@H]54)CC3)cc2)ncc1Cl

SMILES: C=CC(=O)Nc1ccccc1Nc1nc(Nc2ccc(N3CCN(C)CC3)cc2)ncc1Cl
inhibition [16]: -8.5%
inhibition [17]: 8.3%
inhibition [18]: -8.5%

SMILES: COc1cc(O)c2c(c1)/C=C/C[C@H](O)[C@H](O)C(=O)/C=C\C[C@H](C)OC2=O
Activity [19]: 78%
Activity [20]: 0.55%

SMILES: C=CC(=O)Nc1ccccc1Oc1nc(Nc2cnn(CCOC)c2)ncc1Cl
IC50 [21]: 0.54 nM
